Series [1] has as its system Rattus norvegicus. In words: Intrinsic total body clearance in Crj:CD(SD)IGS rat at 0.125 mg/hr, iv administered as continuous infusion by HPLC based liquid scintillation counting analysis. Format: ADME, organism-based. The settings on record: in vivo. The method, boiled down: (§1)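 Rats received a continuous iv infusion of [14C]M-III at 0.125 mg/rat/h, with probenecid co-infused at 16, 31 or 62 mg/h/kg or vehicle alone, for 5 h. Arterial plasma was sampled during infusion. CLtot = infusion rate / steady-state plasma M-III (120–180 min). Unbound fraction was measured by ultrafiltration of 5-h plasma (10,000 MWCO, 1500g, 37°C, 10 min). CLint = CLtot / unbound ratio.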

A short description of series [2]: Unbound fraction in Crj:CD(SD)IGS rat plasma at 0.125 mg/hr, iv administered as continuous infusion by ultrafiltration method in presence of 16 mg/hr/kg probenecid. Type of series: ADME, organism-based. Conditions: with probenecid 16 mg/hr/kg. The method, boiled down: as §1
Series [3] is described as follows: Terminal half life in Crj:CD(SD)IGS rat at 0.5 mg/kg, iv administered as bolus dose by HPLC-based liquid scintillation counting analysis. Type of series: ADME, organism-based. Conditions: in vivo, read-out: beta t1/2 (converted). Further details: dose 0.5 mg/kg, route intravenous. In a few lines: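 [14C]M-III in saline given as a single iv bolus at 0.5 mg/kg to male rats (tail-vein blood, 5 min–24 h) or male beagle dogs (cephalic-vein blood, 5 min–168 h). Heparinized plasma counted for radioactivity; M-III quantified by HPLC with fraction collection and liquid scintillation counting. C5 min read directly; terminal t1/2 by linear regression, kel = ln2/t1/2, Vd = dose/back-extrapolated C0, CLtot = dose/AUCinf. Mean ± S.D., n = 3.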

A short description of series [4]: Unbound fraction in Crj:CD(SD)IGS rat plasma at 0.125 mg/hr, iv administered as continuous infusion by ultrafiltration method in presence of 62 mg/hr/kg probenecid. The settings on record: with probenecid 62 mg/hr/kg (co-administered). Format: ADME, organism-based. The method, boiled down: as §1
A short description of series [5]: In vitro plasma protein binding in dog at 5 ug/ml by ultrafiltration method. Format: ADME, cell-free, Canis lupus familiaris. The settings on record: read-out: PPB (converted). In a few lines: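 [14C]M-III in saline was added to rat or dog plasma at final 0.5, 5 and 50 µg/ml. Plasma was ultrafiltered by centrifugation at 1500g and 37°C for 10 min, and 14C was measured in plasma and filtrate. Mean ± S.D., n = 3.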

A further series deals with Plasma. Kind of series: Plasma concentration in Beagle dog at 0.5 mg/kg, iv administered as bolus dose by HPLC based liquid scintillation counting analysis. Type of series: ADME, organism-based, Canis lupus familiaris. The arrangement: dose 0.5 mg/kg, route intravenous. Conditions: in vivo.
Series [6] deals with Rattus norvegicus. Kind of series: Intrinsic total body clearance in Crj:CD(SD)IGS rat at 0.125 mg/hr, iv administered as continuous infusion by HPLC based liquid scintillation counting analysis in presence of 62 mg/hr/kg probenecid. The settings on record: in vivo. Type of series: ADME, organism-based. The method, boiled down: as §1
Series [7] can be described thus: Drug excretion in Beagle dog feces assessed as excretion ratio of [14C] at 0.5 mg/kg, iv administered as bolus dose measured from 0 to 168 hrs by HPLC-based liquid scintillation counting analysis. Type of series: ADME, organism-based, Canis lupus familiaris. Further details: dose 0.5 mg/kg, route intravenous. The settings on record: in vivo. In a few lines:
(§2)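 Male rats in metabolic cages with urine/feces separator, or beagle dogs, after a 0.5 mg/kg iv bolus of [14C]M-III in saline. Radioactivity in urine and feces collected 0–24 h (rats) or 0–168 h (dogs) was counted and expressed as percent of dose. Mean ± S.D., n = 3.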

Series [8] relates to Rattus norvegicus. Kind of series: Unbound renal clearance in Crj:CD(SD)IGS rat at 0.5 mg/kg, iv administered as bolus dose measured from 0 to 24 hrs by HPLC-based liquid scintillation counting analysis. The settings on record: in vivo. Further details: dose 0.5 mg/kg, route intravenous. Type of series: ADME, organism-based, Kidney. In a few lines:
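Male Crj:CD(SD)IGS rats received [14C]M-III in saline as an IV bolus at 0.5 mg–2.6 MBq/kg. Urine was collected in metabolic cages over 0–24 h. M-III in urine was taken as total urinary 14C times the M-III fraction, measured by direct HPLC, 1-min fraction collection and scintillation counting. CLrenal = urinary M-III / AUC. Unbound CLrenal = CLrenal / free fraction, from in vivo ultrafiltration binding. n = 3.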

A short description of series [9]: Unbound fraction in Crj:CD(SD)IGS rat plasma at 0.125 mg/hr, iv administered as continuous infusion by ultrafiltration method. Type of series: ADME, organism-based. In a few lines: as §1
Series [10] is described as follows: Drug excretion in Crj:CD(SD)IGS rat feces assessed as excretion ratio of [14C] at 0.5 mg/kg, iv administered as bolus dose measured from 0 to 24 hrs by HPLC-based liquid scintillation counting analysis. Format: ADME, organism-based. Further details: dose 0.5 mg/kg, route intravenous. Conditions: in vivo. In a few lines:
as §2

Series [11] can be described thus: Renal clearance in Beagle dog at 0.5 mg/kg, iv administered as bolus dose measured from 0 to 168 hrs by HPLC-based liquid scintillation counting analysis. Type of series: ADME, organism-based, Canis lupus familiaris, Kidney. Further details: dose 0.5 mg/kg, route intravenous. Conditions: in vivo. The method, boiled down:
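After a 0.5 mg/kg iv bolus of [14C]M-III, urine was collected 0–24 h (rat) or 0–168 h (dog) and injected directly onto HPLC with fraction collection and scintillation counting. M-III in urine was derived from the urinary 14C excretion ratio and the [14C]M-III composition. CLrenal = urinary M-III amount / AUC0–24 h (rat) or AUC0–168 h (dog). Unbound CLrenal = CLrenal / free fraction.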

This is an account of results in ChEMBL document CHEMBL3526115, “Differences in the pharmacokinetics of 4-amino-3-chlorophenyl hydrogen sulfate, a metabolite of resatorvid, in rats and dogs” (Drug Metab Dispos, 2012).

Regarding `N[14c]1[14cH][14cH][14c](OS(=O)(=O)O)[14cH][14c]1Cl`, the clearance with Rattus norvegicus [1] stood at 130 mL/min/kg. Also, the fraction unbound was 0.078 in series [2], 0.184 in series [4] and 0.088 in series [9]. Further, the half-life in series [3] was 4.1 h. The fraction unbound at 5 ug/ml in series [5] is 0.087. The Cp with Plasma stood at 2500 ng/mL. Further, in the series on Rattus norvegicus [6], the CL amounted to 9.38 mL/min/kg. For the same compound, the Drug excretion in series [7] was found to be 7.7%; in series [10], 10.3%. In the series on Rattus norvegicus [8], this compound showed a CL free of 96.3 mL/min/kg. In series [11], this compound had a CL renal of 0.00468 mL/min/kg.
